Assay results as given in ChEMBL document CHEMBL4414638, “Structure-Activity Relationship of Peptide-Conjugated Chloramphenicol for Inhibiting Escherichia coli” (J Med Chem, 2019).
In brackets after ≈: the same amount, converted by molar mass. Activity calls are given as the source filed them. The rule behind the calls is not given here.

Experiments:
[1] = tested on: Escherichia coli; assay: Antibacterial activity against Escherichia coli K-12 assessed as reduction in bacterial growth incubated for 16 hrs in absence of porcine liver esterase; assay type: functional; conditions: K-12, 16 h
[2] = tested on: Escherichia coli; assay: Antibacterial activity against ypfH gene deficient Escherichia coli assessed as reduction in bacterial growth at 0.1 to 100 uM incubated for 16 hrs; assay type: functional, organism-based
[3] = tested on: Escherichia coli; assay: Antibacterial activity against ydgR gene deficient Escherichia coli assessed as reduction in bacterial growth at 0.1 to 100 uM incubated for 16 hrs; assay type: functional, organism-based
[4] = tested on: Escherichia coli; assay: Antibacterial activity against fepA gene deficient Escherichia coli assessed as reduction in bacterial growth at 0.1 to 100 uM incubated for 16 hrs; assay type: functional, organism-based
[5] = tested on: Escherichia coli; assay: Antibacterial activity against yfbB gene deficient Escherichia coli assessed as reduction in bacterial growth at 0.1 to 100 uM incubated for 16 hrs; assay type: functional, organism-based
[6] = Drug metabolism in human serum assessed as formation of chloramphenicol at 200 uM at 37 degC after 24 hrs by LC-MS analysis relative to control
[7] = tested on: HEK293; assay: Cytotoxicity in human HEK293 cells assessed as reduction in cell viability at 20 uM […] relative to chloramphenicol; assay type: cell-based; conditions: hek293, 20 µM
[8] = tested on: Escherichia coli; assay: Antibacterial activity against yqiA gene deficient Escherichia coli assessed as reduction in bacterial growth at 0.1 to 100 uM incubated for 16 hrs; assay type: functional, organism-based
[9] = tested on: Escherichia coli; assay: Antibacterial activity against frsA gene deficient Escherichia coli assessed as reduction in bacterial growth at 0.1 to 100 uM incubated for 16 hrs; assay type: functional, organism-based
[10] = Drug metabolism in Escherichia coli K-12 lysates assessed as esterase-mediated drug hydrolysis by measuring apparent first-order rate constant at 200 uM incubated up to 24 hrs by HPLC analysis; assay type: ADME, subcellular, Lysate; conditions: escherichia coli k-12, isolated protein
[11] = Drug metabolism in human HepG2 cells lysates assessed as esterase-mediated drug hydrolysis at 200 uM incubated up to 24 hrs by HPLC analysis; assay type: ADME, subcellular, Lysate; conditions: hepg2, 24 h
[12] = Drug metabolism in Escherichia coli K-12 lysates assessed as esterase-mediated drug hydrolysis at 200 uM incubated up to 24 hrs by HPLC analysis; assay type: ADME, subcellular, Lysate; conditions: escherichia coli k-12, isolated protein
[13] = tested on: Escherichia coli; assay: Antibacterial activity against yjfP gene deficient Escherichia coli assessed as reduction in bacterial growth at 0.1 to 100 uM incubated for 16 hrs; assay type: functional, organism-based
[14] = tested on: Escherichia coli; assay: Antibacterial activity against yeiG gene deficient Escherichia coli assessed as reduction in bacterial growth at 0.1 to 100 uM incubated for 16 hrs; assay type: functional, organism-based
[15] = tested on: Escherichia coli; assay: Antibacterial activity against bioH gene deficient Escherichia coli assessed as reduction in bacterial growth at 0.1 to 100 uM incubated for 16 hrs; assay type: functional, organism-based
[16] = Cytotoxicity in human HS5 cells assessed as reduction in cell viability at 20 uM to 2 mM incubated up to […]rs relative to chloramphenicol; assay type: cell-based
[17] = Drug metabolism in human serum assessed as formation of chloramphenicol at 200 uM at 37 degC after 2 hrs by LC-MS analysis relative to control
[18] = tested on: Escherichia coli; assay: Antibacterial activity against acrA gene deficient Escherichia coli assessed as reduction in bacterial cell viability at 0.1 to 100 uM incubated for 16 hrs relative to control; assay type: functional
[19] = tested on: Escherichia coli; assay: Antibacterial activity against Escherichia coli K-12 assessed as reduction in bacterial growth incubated for 16 hrs; assay type: functional; conditions: K-12, 16 h
[20] = tested on: Escherichia coli; assay: Antibacterial activity against Escherichia coli K-12 assessed as reduction in bacterial growth incubated for 16 hrs in presence of porcine liver esterase; assay type: functional; conditions: K-12, 16 h
[21] = tested on: Escherichia coli; assay: Antibacterial activity against ybfF gene deficient Escherichia coli assessed as reduction in bacterial growth at 0.1 to 100 uM incubated for 16 hrs; assay type: functional, organism-based
[22] = tested on: Escherichia coli; assay: Antibacterial activity against ompF gene deficient Escherichia coli assessed as reduction in bacterial growth at 0.1 to 100 uM incubated for 16 hrs; assay type: functional, organism-based
[23] = tested on: HEK293; assay: Cytotoxicity in human HEK293 cells assessed as reduction in cell viability at 0.5 uM […] relative to chloramphenicol; assay type: cell-based; conditions: hek293, 0.5 µM
[24] = Cytotoxicity in human HS5 cells assessed as reduction in cell viability at 0.5 to 50 uM incubated […] relative to chloramphenicol; assay type: cell-based
Procedure, shortened: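 HS-5 cells were exposed for 24 h to conjugates and chloramphenicol at 20, 200 or 2000 μM, or to comparator antibiotics at 0.5, 5 or 50 μM, and cell viability was then read.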

Q: With `O=C(CCC(=O)OC[C@@H](NC(=O)C(Cl)Cl)[C@H](O)c1ccc([N+](=O)[O-])cc1)NCC(=O)N[C@H](CO)C(=O)O` as the compound, how does the MIC [1] read?
A: The MIC was 20 µM (≈ 11.3 µg/mL).

Q: What about the Activity [2] of the same compound?
A: The Activity was “inactive”.

Q: And the Activity [3]?
A: Its Activity is “Active”.

Q: And the Activity [4]?
A: Its Activity is “Active”.

Q: And the Activity [5]?
A: The Activity was “inactive”.

Q: What about the Drug metabolism [6] of the same compound?
A: The Drug metabolism was “Metabolite_Detected”.

Q: What about the Activity [7] of the same compound?
A: The Activity was “Toxic”.

Q: And the Activity [8]?
A: The Activity was “inactive”.

Q: And the Activity [9]?
A: Its Activity is “inactive”.

Q: And the K [10]?
A: Its K is 3.763 h⁻¹.

Q: And the Drug metabolism [11]?
A: Its Drug metabolism is “Metabolite_Detected”.

Q: What about the Drug metabolism [12] of the same compound?
A: Its Drug metabolism is “Metabolite_Detected”.

Q: And the Activity [13]?
A: Its Activity is “inactive”.

Q: What about the Activity [14] of the same compound?
A: The Activity was “inactive”.

Q: And the Activity [15]?
A: Its Activity is “inactive”.

Q: And the Activity [16]?
A: Its Activity is “Non-Toxic”.

Q: What about the Drug metabolism [17] of the same compound?
A: The Drug metabolism was “Metabolite_Detected”.

Q: What about the Activity [18] of the same compound?
A: Its Activity is 30%.

Q: And the MIC [19]?
A: The MIC was 20 µM.

Q: And the MIC [20]?
A: The MIC was 20 µM.

Q: And the Activity [21]?
A: The Activity was “inactive”.

Q: And the Activity [22]?
A: The Activity was “Active”.

Q: Which results are given for `NCCCC[C@H](NC(=O)CNC(=O)CCC(=O)OC[C@@H](NC(=O)C(Cl)Cl)[C@H](O)c1ccc([N+](=O)[O-])cc1)C(=O)O`?
A: Drug metabolism [6]: Metabolite_Detected; Activity [7]: Toxic; Activity [16]: Non-Toxic; Drug metabolism [17]: Metabolite_Detected; MIC [19]: 20 µM

Q: With `CC[C@H]1OC(=O)[C@H](C)C(=O)[C@H](C)[C@@H](O[C@@H]2O[C@H](C)C[C@H](N(C)C)[C@H]2O)[C@](C)(OC)C[C@@H](C)C(=O)[C@H](C)[C@H]2N(CCCCn3cnc(-c4cccnc4)c3)C(=O)O[C@]12C` [TELITHROMYCIN] as the compound, how does the Activity [23] read?
A: Its Activity is “Toxic”.

Q: What about the Activity [24] of the same compound?
A: Its Activity is “Non-Toxic”.

Q: And the MIC [19]?
A: Its MIC is 0.6 µg/mL.

Q: With `COc1cc(Cc2cnc(N)nc2N)cc(OC)c1OC` [TRIMETHOPRIM] as the compound, how does the Activity [23] read?
A: The Activity was “Toxic”.

Q: And the Activity [24]?
A: The Activity was “Non-Toxic”.

Q: And the MIC [19]?
A: The MIC was 1 µg/mL.

Q: What does the source list for `NCCCC[C@H](NC(=O)[C@H](CCCCN)NC(=O)CCC(=O)OC[C@@H](NC(=O)C(Cl)Cl)[C@H](O)c1ccc([N+](=O)[O-])cc1)C(=O)O`?
A: MIC [1]: 200 µM (≈ 136 µg/mL); Activity [2]: inactive; Activity [3]: Active; Activity [4]: Active; Activity [5]: inactive; Drug metabolism [6]: Metabolite_Detected; Activity [8]: inactive; Activity [9]: inactive; K [10]: 0.31 h⁻¹; Drug metabolism [11]: Metabolite_Detected; Drug metabolism [12]: Metabolite_Detected; Activity [13]: inactive; Activity [14]: inactive; Activity [15]: inactive; Activity [18]: 50%; MIC [19]: 200 µM; MIC [20]: 200 µM; Activity [21]: inactive; Activity [22]: Active

Q: For `O=C(O)c1cn(C2CC2)c2cc(N3CCNCC3)c(F)cc2c1=O` [CIPROFLOXACIN], which Activity [23] is on record?
A: The Activity was “Toxic”.

Q: What about the Activity [24] of the same compound?
A: The Activity was “Non-Toxic”.

Q: For `O=C(CCC(=O)OC[C@@H](NC(=O)C(Cl)Cl)[C@H](O)c1ccc([N+](=O)[O-])cc1)NCC(=O)NCC(=O)N[C@H](Cc1ccccc1)C(=O)O`, which Drug metabolism [6] is on record?
A: The Drug metabolism was “Metabolite_Detected”.

Q: And the Activity [7]?
A: Its Activity is “Toxic”.

Q: And the Activity [16]?
A: Its Activity is “Non-Toxic”.

Q: What about the Drug metabolism [17] of the same compound?
A: The Drug metabolism was “Metabolite_Detected”.

Q: What about the MIC [19] of the same compound?
A: The MIC was 20 µM.
